# Test results from PMC10205660 (Chemistry (Weinheim an der Bergstrasse, Germany), 2023).
# Read-outs that look alike come from different tables or passages of the source.
# Tests used:
# Assay type in all cases: cell-based
# MCF7 (breast cancer) = assay: Antiproliferative activity, MCF7
# K562 (leukemia) = assay: Antiproliferative activity, K562
# A549 (lung cancer) = assay: Antiproliferative activity, A549; details: Homo sapiens
# [1] = system: Hsp90-dependent client proteins (pAkt, Cyclin D1, GLUT1), Hsp70, Hsp90 in MCF7 cells; details: MCF7, 48 h, Western blot; versus vehicle 0.25% DMSO
# Outline: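 MCF7 cells exposed to test compound at the stated amounts for 48 h, alongside vehicle (0.25% DMSO) and 1 μM geldanamycin as the reference Hsp90 inhibitor. Cell lysates were immunoblotted for pAkt, Cyclin D1, GLUT1, Hsp70, Hsp90 and F1F0 ATP synthase.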
# [2] = system: MCF7, K562 and A549 cell lines; assay: Antiproliferative activity, statements in text without a single cell line; details: for antiproliferative activity at highest concentration: at 4 μM; for fold reduction in activity compared to cruentaren A: versus cruentaren A, cell line not stated
# [3] = Homo sapiens, MCF7, read-out: IC50 values MCF7, MCF7
# [4] = Homo sapiens, K562, read-out: IC50 values K562, K562
# [5] = A549, read-out: IC50 values A549
# [6] = Homo sapiens, MCF7, read-out: IC50 values MCF7
# [7] = Homo sapiens, K562, read-out: IC50 values K562
SMILES,IC50 (MCF7 (breast cancer); [3]) [µM],IC50 (K562 (leukemia); [4]) [µM],IC50 (A549 (lung cancer); [5]) [µM],IC50 (MCF7 (breast cancer); [6]) [µM],IC50 (K562 (leukemia); [7]) [µM],also measured
"CCC[C@H](O)[C@@H](C)C(=O)NC/C=C\C[C@@H](C)[C@@H](O)[C@H](C)[C@@H]1C/C=C\C[C@H](C)[C@H](OC(=O)[C@@H](C)N)Cc2cc(OC)cc(O)c2C(=O)O1 [Compound 4, (3S,8S,9R,Z)-14-hydroxy-3-((2S,3R,4R,Z)-3-hydroxy-8-((2R,3S)-3-hydroxy-2-methylhexanamido)-4-methyloct-6-en-2-yl)-12-methoxy-8-methyl-1-oxo-3,4,7,8,9,10-hexahydro-1H-benzo[c][1]oxacyclododecin-9-yl D-alaninate]",0.0555,1.32,2.45,,,levels of Hsp70 and Hsp90 (heat shock response) [1]: remained at the same level as vehicle control
"CCC[C@H](O)[C@@H](C)C(=O)NC/C=C\C[C@@H](C)[C@@H](O)[C@H](C)[C@@H]1C/C=C\C[C@H](C)C(=O)Cc2cc(OC)cc(O)c2C(=O)O1 [Compound 2, (2R,3S)-3-hydroxy-N-((5R,6R,7S,Z)-6-hydroxy-7-((3S,8S,Z)-14-hydroxy-12-methoxy-8-methyl-1,9-dioxo-3,4,7,8,9,10-hexahydro-1H-benzo[c][1]oxacyclododecin-3-yl)-5-methyloct-2-en-1-yl)-2-methylhexanamide]",,,1.64,0.972,1.28,
"CCC[C@H](O)[C@@H](C)C(=O)NC/C=C\C[C@@H](C)[C@@H](O)[C@H](C)[C@@H]1C/C=C\C[C@H](C)[C@H](OC(=O)[C@H](N)Cc2ccccc2)Cc2cc(OC)cc(O)c2C(=O)O1 [Compound 6, (3S,8S,9R,Z)-14-hydroxy-3-((2S,3R,4R,Z)-3-hydroxy-8-((2R,3S)-3-hydroxy-2-methylhexanamido)-4-methyloct-6-en-2-yl)-12-methoxy-8-methyl-1-oxo-3,4,7,8,9,10-hexahydro-1H-benzo[c][1]oxacyclododecin-9-yl D-phenylalaninate]",0.114,1.12,1.28,,,
"CCC[C@H](OC(C)=O)[C@@H](C)C(=O)NC/C=C\C[C@@H](C)[C@@H](OC(C)=O)[C@H](C)[C@@H]1C/C=C\C[C@H](C)[C@H](OC(C)=O)Cc2cc(OC)cc(O)c2C(=O)O1 [Compound 9, (2R,3R,4R,Z)-2-((3S,8S,9R,Z)-9-acetoxy-14-hydroxy-12-methoxy-8-methyl-1-oxo-3,4,7,8,9,10-hexahydro-1H-benzo[c][1]oxacyclododecin-3-yl)-8-((2R,3S)-3-acetoxy-2-methylhexanamido)-4-methyloct-6-en-3-yl acetate]",,,> 4,> 4,> 4,antiproliferative activity at highest concentration [2]: inactive
"CCC[C@H](O)[C@@H](C)C(=O)NC/C=C\C[C@@H](C)[C@@H](OC(C)=O)[C@H](C)[C@@H]1C/C=C\C[C@H](C)[C@H](OC(C)=O)Cc2cc(OC)cc(O)c2C(=O)O1 [Compound 11, (2R,3R,4R,Z)-2-((3S,8S,9R,Z)-9-acetoxy-14-hydroxy-12-methoxy-8-methyl-1-oxo-3,4,7,8,9,10-hexahydro-1H-benzo[c][1]oxacyclododecin-3-yl)-8-((2R,3S)-3-hydroxy-2-methylhexanamido)-4-methyloct-6-en-3-yl acetate]",,,> 4,> 4,> 4,antiproliferative activity at highest concentration [2]: inactive
"CCC[C@H](O)[C@@H](C)C(=O)NC/C=C\C[C@@H](C)[C@@H](O)[C@H](C)[C@@H]1C/C=C\C[C@H](C)[C@H](OC(=O)[C@H](N)C(C)C)Cc2cc(OC)cc(O)c2C(=O)O1 [Compound 5, (3S,8S,9R,Z)-14-hydroxy-3-((2S,3R,4R,Z)-3-hydroxy-8-((2R,3S)-3-hydroxy-2-methylhexanamido)-4-methyloct-6-en-2-yl)-12-methoxy-8-methyl-1-oxo-3,4,7,8,9,10-hexahydro-1H-benzo[c][1]oxacyclododecin-9-yl D-valinate]",0.101,0.968,1.33,,,
"COC1=C2C[C@@H](C)C[C@H](OC)[C@H](O)[C@@H](C)/C=C(\C)[C@H](OC(N)=O)[C@@H](OC)/C=C\C=C(/C)C(=O)NC(=CC1=O)C2=O [geldanamycin, reference compound]",,,,,,levels of Hsp70 and Hsp90 (heat shock response) [1]: increased
"CCC[C@H](O)[C@@H](C)C(=O)NC/C=C\C[C@@H](C)[C@@H](O)[C@H](C)[C@@H]1C/C=C\C[C@H](C)[C@H](OC(=O)CN)Cc2cc(OC)cc(O)c2C(=O)O1 [Compound 3, (3S,8S,9R,Z)-14-hydroxy-3-((2S,3R,4R,Z)-3-hydroxy-8-((2R,3S)-3-hydroxy-2-methylhexanamido)-4-methyloct-6-en-2-yl)-12-methoxy-8-methyl-1-oxo-3,4,7,8,9,10-hexahydro-1H-benzo[c][1]oxacyclododecin-9-yl glycinate]",,,1.74,0.0875,0.0148,"fold difference of IC50 versus cruentaren A (K562 (leukemia); K562, versus cruentaren A): 10 fold"
"CCC[C@H](OC(=O)[C@H](N)Cc1ccccc1)[C@@H](C)C(=O)NC/C=C\C[C@@H](C)[C@@H](O)[C@H](C)[C@@H]1C/C=C\C[C@H](C)[C@H](OC(=O)[C@H](N)Cc2ccccc2)Cc2cc(OC)cc(O)c2C(=O)O1 [Compound 7, (2R,3S)-1-(((5R,6R,7S,Z)-7-((3S,8S,9R,Z)-9-((D-phenylalanyl)oxy)-14-hydroxy-12-methoxy-8-methyl-1-oxo-3,4,7,8,9,10-hexahydro-1H-benzo[c][1]oxacyclododecin-3-yl)-6-hydroxy-5-methyloct-2-en-1-yl)amino)-2-methyl-1-oxohexan-3-yl D-phenylalaninate]",0.051,0.065,2.46,,,"IC50 (MCF7 (breast cancer); read-out: IC50 values MCF7, MCF7): 0.0513 µM; IC50 (K562 (leukemia); read-out: IC50 values K562, K562): 0.0646 µM"
"CCC[C@H](OC(C)=O)[C@@H](C)C(=O)NC/C=C\C[C@@H](C)[C@@H](O)[C@H](C)[C@@H]1C/C=C\C[C@H](C)[C@H](OC(C)=O)Cc2cc(OC)cc(O)c2C(=O)O1 [Compound 8, (2R,3S)-1-(((5R,6R,7S,Z)-7-((3S,8S,9R,Z)-9-acetoxy-14-hydroxy-12-methoxy-8-methyl-1-oxo-3,4,7,8,9,10-hexahydro-1H-benzo[c][1]oxacyclododecin-3-yl)-6-hydroxy-5-methyloct-2-en-1-yl)amino)-2-methyl-1-oxohexan-3-yl acetate]",,,3.36,0.574,1.28,

# The next lines start with results.
IC50 (MCF7 (breast cancer); [3]) [µM],IC50 (K562 (leukemia); [4]) [µM],IC50 (A549 (lung cancer); [5]) [µM],SMILES,IC50 (MCF7 (breast cancer); [6]) [µM],IC50 (K562 (leukemia); [7]) [µM],also measured
0.174,1.16,1.96,"CCC[C@H](O)[C@@H](C)C(=O)NC/C=C\C[C@@H](C)[C@@H](O)[C@H](C)[C@@H]1C/C=C\C[C@H](C)[C@H](OC(C)=O)Cc2cc(OC)cc(O)c2C(=O)O1 [Compound 10, (3S,8S,9R,Z)-14-hydroxy-3-((2S,3R,4R,Z)-3-hydroxy-8-((2R,3S)-3-hydroxy-2-methylhexanamido)-4-methyloct-6-en-2-yl)-12-methoxy-8-methyl-1-oxo-3,4,7,8,9,10-hexahydro-1H-benzo[c][1]oxacyclododecin-9-yl acetate]",,,"IC50 (MCF7 (breast cancer); Homo sapiens, MCF7, read-out: IC50 MCF7, MCF7): 0.17 µM; IC50 (K562 (leukemia); Homo sapiens, K562, read-out: IC50 K562, K562): 1.16 µM; IC50 (A549 (lung cancer); A549, read-out: IC50 A549): 1.96 µM"
0.52,1.12,1.24,"CCC[C@H](O)[C@@H](C)C(=O)NC[C@@H]1C[C@@H]1C[C@@H](C)[C@@H](O)[C@H](C)[C@@H]1C/C=C\C[C@H](C)[C@H](O)Cc2cc(OC)cc(O)c2C(=O)O1 [Compound 15, (2R,3S)-N-(((1R,2R)-2-((2R,3R,4S)-4-((3S,8S,9R,Z)-9,14-dihydroxy-12-methoxy-8-methyl-1-oxo-3,4,7,8,9,10-hexahydro-1H-benzo[c][1]oxacyclododecin-3-yl)-3-hydroxy-2-methylpentyl)cyclopropyl)methyl)-3-hydroxy-2-methylhexanamide]",,,fold reduction in activity compared to cruentaren A [2]: 100 fold
0.00637,0.0483,1.75,"CCC[C@H](O)[C@@H](C)C(=O)NC/C=C/C[C@@H](C)[C@@H](O)[C@H](C)[C@@H]1C/C=C\C[C@H](C)[C@H](O)Cc2cc(OC)cc(O)c2C(=O)O1 [Compound 16, (2R,3S)-N-((5R,6R,7S,E)-7-((3S,8S,9R,Z)-9,14-dihydroxy-12-methoxy-8-methyl-1-oxo-3,4,7,8,9,10-hexahydro-1H-benzo[c][1]oxacyclododecin-3-yl)-6-hydroxy-5-methyloct-2-en-1-yl)-3-hydroxy-2-methylhexanamide]",,,levels of Hsp70 and Hsp90 (heat shock response) [1]: remained at the same level as vehicle control
0.179,1.39,4,"CCC[C@H](O)[C@@H](C)C(=O)NCCCC[C@@H](C)[C@@H](O)[C@H](C)[C@@H]1CCCC[C@H](C)[C@H](O)Cc2cc(OC)cc(O)c2C(=O)O1 [Compound 12, (2R,3S)-N-((5R,6R,7S)-7-((3S,8S,9R)-9,14-dihydroxy-12-methoxy-8-methyl-1-oxo-3,4,5,6,7,8,9,10-octahydro-1H-benzo[c][1]oxacyclododecin-3-yl)-6-hydroxy-5-methyloctyl)-3-hydroxy-2-methylhexanamide]",,,
0.189,1.27,1.54,"CCC[C@H](O)[C@@H](C)C(=O)NC[C@H](O)[C@H](O)C[C@@H](C)[C@@H](O)[C@H](C)[C@@H]1C/C=C\C[C@H](C)[C@H](O)Cc2cc(OC)cc(O)c2C(=O)O1 [Compound 14, (2R,3S)-N-((2S,3R,5R,6R,7S)-7-((3S,8S,9R,Z)-9,14-dihydroxy-12-methoxy-8-methyl-1-oxo-3,4,7,8,9,10-hexahydro-1H-benzo[c][1]oxacyclododecin-3-yl)-2,3,6-trihydroxy-5-methyloctyl)-3-hydroxy-2-methylhexanamide]",,,fold reduction in activity compared to cruentaren A [2]: ~ 40 fold
